The values that follow come from ChEMBL document CHEMBL2331412, “Oxo-heterocyclic fused naphthalimides as antitumor agents: synthesis and biological evaluation” (Eur J Med Chem, 2013).

The structures appear in SMILES notation. Activity calls are given as the source filed them. The calls are words filed in the database; no cut-off is given here.

Test [1] is described as follows: Cytotoxicity against human LO2 cells by SRB assay. The test is classed as cell-based. Particulars: L02. (In general: Sulforhodamine B stains cellular protein and so reports cell mass.)
The next test concerns P388. Kind of test: Cytotoxicity against mouse P388 cells by tetrazolium-formazan assay. It is filed as functional, cell-based.
For the next test, the system named is A549. Kind of test: Cytotoxicity against human A549 cells by SRB assay. The test is classed as functional, cell-based.
The nature of test [2]: Binding affinity to 5'ATGCGCAT3'/3'TACGCGTA5' (unknown origin).
Test [3] is described as follows: Binding affinity to 5'ACCCCT3'/3'TGGGGA5' (unknown origin).
The nature of test [4]: Binding affinity to 5'TGGCGA3'/3'ACCGCT5' (unknown origin).
A short description of test [5]: Binding affinity to 5'ACCGGT3'/3'TGGCCA5' (unknown origin).
Test [6] can be described thus: Binding affinity to 5'ACGGCT3'/3'TGCCGA5'(unknown origin).
Test [7] in a line: Binding affinity to 5'ACGCCT3'/3'TGCGGA5' (unknown origin).
A short description of test [8]: Binding affinity to 5'TGCGCA3'/3'ACGCGT5' (unknown origin).
The nature of test [9]: Binding affinity to 5'ACCCGT3'/3'TGGGCA5' (unknown origin).
Test [10] is described as follows: Binding affinity to Poly(dGdC).Poly(dGdC) (unknown origin). An outline of the steps:
(§1)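 Fluorescence titration in 20 mM sodium phosphate pH 7.0 at 20 ± 1 °C. Compound held at 3 × 10^-6 M while polydeoxynucleotide was varied from 0 to 6.32 × 10^-5 M. Ka was obtained by nonlinear curve fitting of the data. The ratio line is the GC-polymer Ka divided by the AT-polymer Ka.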

A short description of test [11]: Binding affinity to Poly(dAdT).Poly(dAdT) (unknown origin). An outline of the steps: as §1
The species entered for test [12] is Bos taurus. Kind of test: Inhibition of calf thymus topoisomerase 1-mediated pBR322 relaxation at 100 uM after 30 mins by agarose gel electrophoresis. An outline of the steps: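 Topoisomerase I and compound were incubated 30 min at 37 °C in topo I buffer with 0.01% BSA. Reactions were stopped with SDS and loading dye, then run on 0.8% agarose in TAE for 35 min at 120 V, stained with ethidium bromide and imaged under UV.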

Test [13] deals with DNA topoisomerase 2-alpha (Homo sapiens) (UniProt P11388). Kind of test: Inhibition of human topoisomerase 2a-mediated kinetoplast decatenation at 100 uM after 30 mins by agarose gel electrophoresis. An outline of the steps: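 ATP-dependent kDNA decatenation by 1 unit human topo IIα. Incubated 30 min at 37 °C in 50 mM Tris-HCl pH 8, 150 mM NaCl, 10 mM MgCl2, 2 mM ATP and 0.5 mM DTT. Stopped with SDS, run on 0.8% agarose in TAE for 50 min at 120 V, stained with ethidium bromide and imaged under UV.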

Test [14] concerns DNA. Kind of test: Binding affinity to calf thymus DNA at 20 uM by circular dichroism analysis. It is filed as nucleic-acid assay. To be noted: Bos taurus. An outline of the steps: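 Circular dichroism spectra of compound with calf thymus DNA in 20 mM Tris-HCl pH 7.5 containing 1% DMSO (v/v). Recorded in a 1 cm quartz cell over 240–300 nm.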
In general terms: CD spectra are sensitive to the conformation of chiral molecules.

Test [15] concerns DNA. Kind of test: Binding affinity to calf thymus DNA at 20 uM after 1 hr by fluorimetric analysis. It is filed as nucleic-acid assay. Particulars: Bos taurus; 10 uM; in the assay text read “at 10 uM” for “at 20 uM”. Put shortly:
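Fluorescence quenching with increasing calf thymus DNA in 20 mM Tris-HCl pH 7.5 containing 1% DMSO (v/v). Mixtures were stirred for 1 h at 25 °C in the dark before each spectrum was recorded. Kb came from nonlinear fitting of fluorescence intensity against DNA concentration.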

The species entered for test [16] is Bos taurus. Kind of test: Inhibition of calf thymus topoisomerase 1-mediated pBR322 relaxation at 200 uM after 30 mins by agarose gel electrophoresis. An outline of the steps: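 Topoisomerase I and compound incubated 30 min at 37 °C in topoisomerase I buffer with 0.01% BSA. Reactions were stopped with 10% SDS and loading dye. Products were resolved on a 0.8% agarose gel in TAE for 35 min at 120 V, stained with ethidium bromide at room temperature and photographed under UV.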

Test [17] is described as follows: Selectivity ratio of Ka for Poly(dGdC).Poly(dGdC) (unknwon origin) to Ka for Poly(dAdT).Poly(dAdT) (unknown origin). An outline of the steps:
as §1

DNA topoisomerase 2-alpha (Homo sapiens), sequence (P11388 whole entry): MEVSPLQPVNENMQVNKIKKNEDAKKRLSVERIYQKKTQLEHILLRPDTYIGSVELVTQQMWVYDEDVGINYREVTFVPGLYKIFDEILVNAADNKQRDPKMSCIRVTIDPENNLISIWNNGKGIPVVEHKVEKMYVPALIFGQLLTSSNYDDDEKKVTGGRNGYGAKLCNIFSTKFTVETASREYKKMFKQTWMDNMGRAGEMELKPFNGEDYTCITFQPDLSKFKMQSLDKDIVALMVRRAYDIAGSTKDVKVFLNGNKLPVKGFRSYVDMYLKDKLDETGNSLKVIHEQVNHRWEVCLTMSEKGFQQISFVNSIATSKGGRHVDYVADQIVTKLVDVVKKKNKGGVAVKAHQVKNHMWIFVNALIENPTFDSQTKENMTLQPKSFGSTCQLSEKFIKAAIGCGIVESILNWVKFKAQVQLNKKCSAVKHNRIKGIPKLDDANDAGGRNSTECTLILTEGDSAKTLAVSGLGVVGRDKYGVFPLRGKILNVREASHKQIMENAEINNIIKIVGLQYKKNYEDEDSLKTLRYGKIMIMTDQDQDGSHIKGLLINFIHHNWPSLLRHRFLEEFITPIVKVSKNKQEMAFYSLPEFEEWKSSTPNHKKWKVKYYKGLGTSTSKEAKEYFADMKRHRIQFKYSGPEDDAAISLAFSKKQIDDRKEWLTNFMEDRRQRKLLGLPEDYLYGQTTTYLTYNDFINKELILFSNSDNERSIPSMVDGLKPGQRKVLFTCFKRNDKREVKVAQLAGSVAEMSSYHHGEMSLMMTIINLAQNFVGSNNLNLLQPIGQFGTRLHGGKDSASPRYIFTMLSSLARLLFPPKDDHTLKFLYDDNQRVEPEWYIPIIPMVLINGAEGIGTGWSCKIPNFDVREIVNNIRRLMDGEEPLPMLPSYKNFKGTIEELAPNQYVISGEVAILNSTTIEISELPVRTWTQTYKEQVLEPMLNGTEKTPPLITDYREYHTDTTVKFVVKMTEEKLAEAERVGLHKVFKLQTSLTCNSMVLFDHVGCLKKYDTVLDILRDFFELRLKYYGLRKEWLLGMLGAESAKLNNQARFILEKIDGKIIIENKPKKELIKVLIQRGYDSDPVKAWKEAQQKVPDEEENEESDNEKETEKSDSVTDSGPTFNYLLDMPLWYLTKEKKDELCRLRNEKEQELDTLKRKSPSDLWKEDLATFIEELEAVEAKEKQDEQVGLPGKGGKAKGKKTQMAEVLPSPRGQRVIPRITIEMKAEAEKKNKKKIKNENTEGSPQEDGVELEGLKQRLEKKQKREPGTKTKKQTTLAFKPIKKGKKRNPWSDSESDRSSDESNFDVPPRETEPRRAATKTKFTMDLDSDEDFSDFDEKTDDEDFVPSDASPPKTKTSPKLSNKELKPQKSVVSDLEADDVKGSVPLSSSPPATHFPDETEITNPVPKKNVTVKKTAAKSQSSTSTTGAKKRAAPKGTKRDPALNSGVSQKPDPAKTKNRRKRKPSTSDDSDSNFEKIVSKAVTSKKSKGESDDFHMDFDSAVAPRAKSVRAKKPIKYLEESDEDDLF

As usually defined, the IC50 is the point on the concentration scale where inhibition reaches its midpoint. Take `CN(C)CCCn1c(=O)c2ccc3oc4ccccc4c4ccc(c1=O)c2c34`: the concentration for half-maximal inhibition (IC50) came to 10.3 µM in [1], 3.5 µM with P388 and 98.3 µM in the test with A549.

Take `COc1ccc(-c2nc3cc4c5c(cccc5c3s2)C(=O)N(CCN(C)C)C4=O)cc1`: the IC50 in the test on P388 is 0.43 µM; in the test with A549, 0.016 µM.

On to `CN(C)CCn1c(=O)c2ccc3oc4ccccc4c4ccc(c1=O)c2c34`, for which the Ka was 8 ×10⁴ /M in test [2]; 1.72 ×10⁵ /M in [3]; 8.4 ×10⁴ /M in test [4]; 1.12 ×10⁵ /M in test [5]; 5.9 ×10³ /M in test [6]; 6.9 ×10³ /M in test [7]. In addition, the Ka in test [8] was 1.28 ×10⁵ /M; in [9] it was 1.2 ×10⁴ /M; in test [10], 6.89 ×10⁵ /M; in [11], 1.32 ×10⁵ /M; in the test on DNA [15], 1.45 ×10⁵ /M. In addition, in the test filed under Bos taurus [12], the “Topoisomerase 1 relaxation inhibition (qualitative)” value is “Active”. In [13], the “Inhibition (qualitative)” value was “Active”. Besides, the outcome in the test on DNA [14] was Active. Besides, the values for the IC50 (in test [1]; with P388; in the test on A549) were 4.1 µM, 1.11 µM and 0.61 µM, respectively.

`CN(C)CCN1C(=O)c2cccc3c2c(cc2nc(-c4ccc([N+](=O)[O-])cc4)oc23)C1=O`: the IC50 in test [1] is over 100 µM; in the test on P388, 100 µM; in the test with A549 it was 17.8 µM.

Turning to `CN(C)CCCn1c(=O)c2ccc3sc4ccccc4c4ccc(c1=O)c2c34`, the IC50 was 0.63 µM with P388 and 0.19 µM with A549.

As for `O=c1c2ccc3sc4ccccc4c4ccc(c(=O)n1CCN1CCNCC1)c2c34`, the values for the IC50 with P388 and in the test on A549 were over 100 µM and 100 µM, respectively.

Turning to `CCCCN1C(=O)c2cccc3c2c(cc2c4ccccc4sc32)C1=O`, the IC50 in the test with P388 was found to be 0.74 µM; in the test with A549, 1.35 µM.

`COc1cc([C@@H]2c3cc4c(cc3[C@@H](O[C@@H]3O[C@@H]5CO[C@@H](C)O[C@H]5[C@H](O)[C@H]3O)[C@H]3COC(=O)[C@H]23)OCO4)cc(OC)c1O`: in the test filed under Bos taurus [12], the “Topoisomerase 1 relaxation inhibition (qualitative)” value is “Active”. For the same compound, the “Inhibition (qualitative)” value in test [13] is “Active”.

For `CN(C)CCCN1C(=O)c2cccc3c2c(cc2c4ccccc4sc32)C1=O`, the results for the IC50 with P388 and in the test on A549 were 0.32 µM and 0.25 µM, respectively.

On to `CC[C@@]1(O)C(=O)OCc2c1cc1n(c2=O)Cc2cc3ccccc3nc2-1`, for which the inhibition entry in the test filed under Bos taurus [16] is “Active”.

Regarding `O=C1c2cccc3c2c(cc2c4ccccc4sc32)C(=O)N1CCN1CCNCC1`, the values for the IC50 in the test on P388 and with A549 were 72.4 µM and 11.8 µM, respectively.

As for `CN(C)CCn1c(=O)c2ccc3sc4ccccc4c4ccc(c1=O)c2c34`, the Ka is 4.76 ×10⁵ /M in test [2]; 1.89 ×10⁵ /M in test [3]; 2.13 ×10⁵ /M in [4]; 4 ×10⁵ /M in [5]; 3 ×10⁴ /M in [6]; 1.92 ×10⁵ /M in test [7]. Further, the Ka was 3.33 ×10⁶ /M in test [8]; 9.09 ×10⁵ /M in test [9]; 4.76 ×10⁶ /M in test [10]; 4.48 ×10⁵ /M in [11]; 9.7 ×10⁴ /M with DNA [15]. Besides, the Selectivity ratio in test [17] amounted to 10. Further, the “Topoisomerase 1 relaxation inhibition (qualitative)” value in the test filed under Bos taurus [12] was “Active”. Also, the “Inhibition (qualitative)” value in test [13] is “Active”. In addition, the result in the test with DNA [14] was Active. In [1], this compound came in with an IC50 of 4.1 µM.

Take `CCCCN1C(=O)c2cccc3c2c(cc2c4ccccc4oc32)C1=O`: the IC50 in [1] is over 100 µM; in the test with P388, over 100 µM; in the test on A549, 1.4 µM.

On to `CN(C)CCN1C(=O)c2cccc3c2c(cc2nc(-c4ccccc4)oc23)C1=O`, for which the IC50 in test [1] was 3 µM; in the test on P388, 2.5 µM; in the test on A549, 0.53 µM.

For `CN(C)CCN1C(=O)c2cccc3cc(N)cc(c23)C1=O` [AMONAFIDE], the “Inhibition (qualitative)” value in [13] was “Active”. In addition, the half-inhibitory concentration (IC50) in test [1] was found to be 5 µM.

As for `O=c1c2ccc3oc4ccccc4c4ccc(c(=O)n1CCN1CCNCC1)c2c34`, the IC50 was found to be 11.5 µM in test [1], 4.52 µM in the test on P388 and 28.9 µM with A549.

With `CN(C)CCN1C(=O)c2cccc3c2c(cc2c4ccccc4sc32)C1=O`, the Selectivity ratio in test [17] worked out at 10. The Ka in test [10] stood at 7.6 ×10⁷ /M; in test [11], 8 ×10⁶ /M; with DNA [15], 1.1 ×10⁵ /M. Further, the “Topoisomerase 1 relaxation inhibition (qualitative)” value in the test filed under Bos taurus [12] is “Active”. In test [13], the “Inhibition (qualitative)” value is “Active”. Further, in the test with DNA [14], the result was Active. Further, the IC50 in [1] is 0.9 µM.

As for `CCCCn1c(=O)c2ccc3sc4ccccc4c4ccc(c1=O)c2c34`, the values for the half-maximal inhibitory concentration (IC50) with P388 and with A549 were 1.2 µM and 0.87 µM, respectively.

As for `CN(C)CCCN1C(=O)c2cccc3c2c(cc2c4ccccc4oc32)C1=O`, the IC50 stood at 6.6 µM in test [1], 0.17 µM in the test on P388 and 0.74 µM in the test with A549.

Turning to `COc1ccc(-c2nc3cc4c5c(cccc5c3o2)C(=O)N(CCN(C)C)C4=O)cc1`, the half-inhibitory concentration (IC50) in [1] was determined as 3.4 µM; in the test on P388 it was 1.29 µM; with A549, 6.6 µM.

For the compound `Cc1ccc(-c2nc3cc4c5c(cccc5c3s2)C(=O)N(CCN(C)C)C4=O)cc1`, the values for the IC50 in the test on P388 and in the test on A549 were 0.62 µM and 0.42 µM, respectively.

Regarding `COc1ccccc1-c1nc2cc3c4c(cccc4c2o1)C(=O)N(CCN(C)C)C3=O`, the IC50 stood at 1.9 µM in test [1], 1.3 µM with P388 and 0.89 µM in the test with A549.

Turning to `CN(C)CCN1C(=O)c2cccc3c2c(cc2nc(-c4ccc(Cl)cc4)oc23)C1=O`, the IC50 in test [1] is over 100 µM; in the test on P388 it was 20.1 µM; in the test with A549, 72.4 µM.

In the case of `CN(C)CCN1C(=O)c2cccc3c2c(cc2c4ccccc4oc32)C1=O`, the Ka in [10] came to 6.36 ×10⁶ /M; in test [11], 5 ×10⁶ /M; in the test with DNA [15] it was 2.89 ×10⁵ /M. In addition, the “Topoisomerase 1 relaxation inhibition (qualitative)” value in the test listed under Bos taurus [12] was “Active”. The “Inhibition (qualitative)” value in test [13] is “Active”. The result in the test on DNA [14] was Active. The IC50 was 5 µM in test [1], 0.65 µM with P388 and 0.36 µM with A549.

Turning to `CCCCn1c(=O)c2ccc3oc4ccccc4c4ccc(c1=O)c2c34`, the IC50 in test [1] is over 100 µM; in the test with P388, over 100 µM; in the test on A549, 5.39 µM.

On to `Cc1ccc(-c2nc3cc4c5c(cccc5c3o2)C(=O)N(CCN(C)C)C4=O)cc1`, for which the half-inhibitory concentration (IC50) stood at 6.7 µM in test [1], 19.3 µM with P388 and 34.7 µM in the test on A549.

Turning to `CN(C)CCN1C(=O)c2cccc3c2c(cc2nc(-c4ccccc4)sc23)C1=O`, the concentration for half-maximal inhibition (IC50) came to 0.66 µM in the test on P388 and 0.085 µM in the test with A549.
